Activity calls are given as the source filed them. The calls are words filed in the database; no cut-off is given here.
What was measured:
[1] = target: Vascular endothelial growth factor receptor 1 (Homo sapiens) (UniProt P17948); experiment: Inhibition of recombinant human N-terminal GST-tagged VEGFR1 (784 to 1338 residues) expressed in baculovirus infected Sf21 cells assessed as remaining activity at 10 uM using KKKSPGEYVNIEFG as substrate incubated for 30 mins in presence of [gamma-33P]ATP by filter binding assay relative to control
Procedure, shortened: (§1)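 Panel assays were run for 30 min at 21 °C, within the linear range for time and enzyme. […] Results are percent activity remaining relative to compound-free control, averaged from triplicate ± S.D.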

[2] = target: T1, mTORC2 (Homo sapiens) (UniProt P42345+Q6R327+Q9BVC4+Q9BPZ7); details: HEK293, dose 100-1000 nM, time 12-48 hrs
[3] = test system: RAC-alpha serine/threonine-protein kinase (Homo sapiens), P31749 [S473D]; experiment: Inhibition of recombinant human His6-tagged AKT1 S473D mutant (118 to 480 residues) expressed in baculovirus infected Sf21 cells assessed as remaining activity at 1 uM using crosstide peptide as substrate incubated for 30 mins in presence of [gamma-33P]ATP by filter binding method relative to control
Procedure, shortened: (§2)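 Radiometric panel assay run robotically at 21 °C for 30 min, linear in time and enzyme. […] Activity is expressed as percentage of the compound-omitted control, averaged from triplicates ± S.D.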

[4] = test system: MEF; experiment: Induction of cell cycle arrest in mLST8 knockout MEF cells assessed as accumulation at S phase at 3 uM incubated for 1 to 3 days by propidium iodide staining based flow cytometric analysis (reference value: 59.7 +/- 0.49%); format: toxicity; details: mouse, time 1-3 day
[5] = target: SRSF protein kinase 1 (Homo sapiens) (UniProt Q96SB4); experiment: Inhibition of recombinant human N-terminal GST-tagged SRPK1 (2 to 654 residues) expressed in Escherichia coli assessed as remaining activity at 1 uM using RSRSRSRSRSRSRSR as substrate incubated for 30 mins in presence of [gamma-33P]ATP by filter binding assay relative to control
Procedure, shortened: (§3)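 Incubation was 30 min at room temperature (21 °C) under conditions linear with time and enzyme amount. Activity is reported as percent of control lacking compound, triplicate mean ± S.D.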

[6] = target: Aurora kinase B (Homo sapiens) (UniProt Q96GD4); experiment: Inhibition of recombinant human N-terminal His6-tagged Aurora B (1 to 344 residues) expressed in Escherichia coli assessed as remaining activity at 10 uM using LRRLSLGLRRLSLGLRRLSLGLRRLSLG as substrate incubated for 30 mins in presence of [gamma-33P]ATP by filter binding method relative to control
[7] = target: Serine/threonine-protein kinase D1 (Homo sapiens) (UniProt Q15139); experiment: Inhibition of recombinant human N-terminal His6-tagged PKD1 (2 to 912 residues) expressed in baculovirus infected Sf21 cells assessed as remaining activity at 1 uM using KKLNRTLSVA as substrate incubated for 30 mins in presence of [gamma-33P]ATP by filter binding method relative to control
[8] = target: Serine/threonine-protein kinase Nek6 (Homo sapiens) (UniProt Q9HC98); experiment: Inhibition of recombinant human His6-tagged NEK6 (8 to 313 residues) expressed in baculovirus infected Sf21 cells assessed as remaining activity at 1 uM using FLAKSFGSPNRAYKK as substrate incubated for 30 mins in presence of [gamma-33P]ATP by filter binding method relative to control
Procedure, shortened: (§4)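 Run robotically for 30 min at 21 °C under linear conditions. Compound at 1 or 10 µM. Percentage activity remaining versus control without compound, triplicate mean ± S.D.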

[9] = target: Serine/threonine-protein kinase PAK 6 (Homo sapiens) (UniProt Q9NQU5); experiment: Inhibition of recombinant human N-terminal GST-tagged PAK6 (2 to 681 residues) expressed in Escherichia coli assessed as remaining activity at 10 uM using RRRLSFAEPG as substrate incubated for 30 mins in presence of [gamma-33P]ATP by filter binding method relative to control; procedure, shortened: as §1
[10] = target: Dual specificity tyrosine-phosphorylation-regulated kinase 1A (Homo sapiens) (UniProt Q13627); experiment: Inhibition of recombinant human N-terminal GST-tagged DYRK1A (1 to 502 residues) expressed in Escherichia coli assessed as remaining activity at 10 uM using KKISGRLSPIMTEQ as substrate incubated for 30 mins in presence of [gamma-33P]ATP by filter binding method relative to control; procedure, shortened: as §4
[11] = target: Serine/threonine-protein kinase pim-2 (Homo sapiens) (UniProt Q9P1W9); experiment: Inhibition of recombinant human N-terminal GST-tagged PIM2 (2 to 334 residues) expressed in Escherichia coli assessed as remaining activity at 1 uM using RSRHSSYPAGT as substrate incubated for 30 mins in presence of [gamma-33P]ATP by filter binding method relative to control
Procedure, shortened: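 Radiometric kinase panel run robotically at room temperature (21 °C) for 30 min, linear in time and enzyme. […] Activity is expressed as percent of control without compound, from triplicate determinations ± S.D.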

[12] = target: Tyrosine-protein kinase BTK (Homo sapiens) (UniProt Q06187); experiment: Inhibition of recombinant human N-terminal His6-tagged BTK (2 to 659 residues) expressed in baculovirus infected Sf21 cells assessed as remaining activity at 1 uM using KVEKIGEGTYGVVYK as substrate incubated for 30 mins in presence of [gamma-33P]ATP by filter binding method relative to control; procedure, shortened: as §3
[13] = target: Phosphatidylinositol 3-kinase catalytic subunit type 3 (Homo sapiens) (UniProt Q8NEB9); experiment: Inhibition of VPS34 (unknown origin) assessed as remaining activity at 1 uM using phosphatidylinositol as substrate incubated for 60 mins in presence of ATP relative to control
[14] = target: MAP kinase-activated protein kinase 2 (Homo sapiens) (UniProt P49137); experiment: Inhibition of recombinant human N-terminal GST/C-terminal Myc-tagged MAPKAPK2 (46 to 400 residues) expressed in Escherichia coli assessed as remaining activity at 10 uM using KKLNRTLSVA as substrate incubated for 30 mins in presence of [gamma-33P]ATP by filter binding method relative to control
Procedure, shortened: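 Incubations ran robotically for 30 min at room temperature (21 °C) under linear conditions. Results are percent activity remaining versus controls without compound, as the mean of triplicates ± S.D.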

[15] = target: Casein kinase II subunit alpha (Homo sapiens) (UniProt P68400); experiment: Inhibition of recombinant human N-terminal His6-tagged CK2alpha1 (2 to 391 residues) expressed in Escherichia coli assessed as remaining activity at 1 uM using RRRDDDSDDD as substrate incubated for 30 mins in presence of [gamma-33P]ATP by filter binding method relative to control; procedure, shortened: as §2
[16] = target: T1, mTORC2 (Homo sapiens); details: HEK293, dose 30-1000 nM, time 30.0 min
[17] = target: mTORC1 (Homo sapiens) (UniProt P42345+Q8N122+Q9BVC4); details: HEK293, dose 30-1000 nM, time 30.0 min

Vascular endothelial growth factor receptor 1 (Homo sapiens), sequence (P17948 whole entry, the tested form may be a part): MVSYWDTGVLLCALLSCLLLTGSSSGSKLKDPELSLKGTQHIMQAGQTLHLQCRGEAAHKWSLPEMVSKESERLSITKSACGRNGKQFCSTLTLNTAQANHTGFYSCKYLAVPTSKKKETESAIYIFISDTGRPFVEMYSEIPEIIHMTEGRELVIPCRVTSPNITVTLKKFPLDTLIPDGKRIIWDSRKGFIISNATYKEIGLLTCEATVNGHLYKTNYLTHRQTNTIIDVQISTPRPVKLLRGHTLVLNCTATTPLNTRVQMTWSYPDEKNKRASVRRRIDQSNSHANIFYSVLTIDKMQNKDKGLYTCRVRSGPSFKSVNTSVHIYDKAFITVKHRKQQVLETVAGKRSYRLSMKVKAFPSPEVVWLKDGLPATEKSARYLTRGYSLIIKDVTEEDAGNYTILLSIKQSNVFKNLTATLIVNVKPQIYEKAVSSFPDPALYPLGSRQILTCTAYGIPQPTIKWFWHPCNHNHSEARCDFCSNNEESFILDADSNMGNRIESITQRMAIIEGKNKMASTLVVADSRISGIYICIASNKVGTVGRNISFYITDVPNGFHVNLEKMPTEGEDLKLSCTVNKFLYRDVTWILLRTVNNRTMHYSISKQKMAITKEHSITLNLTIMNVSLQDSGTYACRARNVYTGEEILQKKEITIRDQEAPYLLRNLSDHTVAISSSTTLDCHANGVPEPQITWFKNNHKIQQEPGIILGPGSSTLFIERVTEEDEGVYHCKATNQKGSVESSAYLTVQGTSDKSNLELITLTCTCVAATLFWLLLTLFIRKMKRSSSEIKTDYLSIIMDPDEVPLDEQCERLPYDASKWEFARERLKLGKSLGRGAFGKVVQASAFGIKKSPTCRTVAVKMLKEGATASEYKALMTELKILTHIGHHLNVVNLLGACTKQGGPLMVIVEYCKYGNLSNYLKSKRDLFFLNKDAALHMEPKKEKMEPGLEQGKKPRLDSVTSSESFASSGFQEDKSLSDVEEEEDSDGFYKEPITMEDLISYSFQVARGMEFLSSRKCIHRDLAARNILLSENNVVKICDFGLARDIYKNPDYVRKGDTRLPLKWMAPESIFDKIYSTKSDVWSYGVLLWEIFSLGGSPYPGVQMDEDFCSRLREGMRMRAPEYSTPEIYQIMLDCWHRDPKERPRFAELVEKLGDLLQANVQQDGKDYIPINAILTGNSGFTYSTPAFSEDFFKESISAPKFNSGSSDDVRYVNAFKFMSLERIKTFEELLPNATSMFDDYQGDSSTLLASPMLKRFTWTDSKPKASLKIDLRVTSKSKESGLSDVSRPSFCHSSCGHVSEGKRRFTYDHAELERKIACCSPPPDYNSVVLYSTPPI
Tyrosine-protein kinase BTK (Homo sapiens), sequence (Q06187 whole entry, the tested form may be a part): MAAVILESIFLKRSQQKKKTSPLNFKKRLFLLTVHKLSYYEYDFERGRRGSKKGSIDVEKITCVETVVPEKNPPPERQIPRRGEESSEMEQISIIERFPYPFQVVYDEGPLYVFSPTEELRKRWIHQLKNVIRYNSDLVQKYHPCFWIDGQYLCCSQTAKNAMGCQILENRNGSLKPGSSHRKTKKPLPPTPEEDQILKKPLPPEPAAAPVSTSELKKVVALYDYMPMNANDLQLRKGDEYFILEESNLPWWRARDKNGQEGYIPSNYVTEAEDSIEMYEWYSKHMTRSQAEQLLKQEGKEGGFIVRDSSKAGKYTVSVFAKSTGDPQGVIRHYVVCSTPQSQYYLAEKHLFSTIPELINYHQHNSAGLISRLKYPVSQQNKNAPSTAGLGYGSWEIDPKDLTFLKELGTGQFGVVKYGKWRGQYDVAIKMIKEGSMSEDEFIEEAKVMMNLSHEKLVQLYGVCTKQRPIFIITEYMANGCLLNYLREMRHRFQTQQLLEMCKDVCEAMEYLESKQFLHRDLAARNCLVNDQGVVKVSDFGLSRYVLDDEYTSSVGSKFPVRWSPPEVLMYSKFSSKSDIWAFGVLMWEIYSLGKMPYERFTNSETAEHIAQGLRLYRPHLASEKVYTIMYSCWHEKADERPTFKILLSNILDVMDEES
Casein kinase II subunit alpha (Homo sapiens), sequence (P68400 whole entry, looked up, the tested form may be a part): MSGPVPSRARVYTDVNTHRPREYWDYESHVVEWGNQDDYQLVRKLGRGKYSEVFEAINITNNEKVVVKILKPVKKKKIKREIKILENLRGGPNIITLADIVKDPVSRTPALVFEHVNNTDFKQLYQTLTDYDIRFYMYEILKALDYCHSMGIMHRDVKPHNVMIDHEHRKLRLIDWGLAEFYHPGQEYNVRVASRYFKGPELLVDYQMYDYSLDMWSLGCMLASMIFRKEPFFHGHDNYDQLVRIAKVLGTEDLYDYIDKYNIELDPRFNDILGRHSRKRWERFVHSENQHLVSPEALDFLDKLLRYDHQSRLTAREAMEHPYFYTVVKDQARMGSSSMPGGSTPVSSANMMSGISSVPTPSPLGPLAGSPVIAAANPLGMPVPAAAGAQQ
Aurora kinase B (Homo sapiens), sequence (Q96GD4 whole entry, the tested form may be a part): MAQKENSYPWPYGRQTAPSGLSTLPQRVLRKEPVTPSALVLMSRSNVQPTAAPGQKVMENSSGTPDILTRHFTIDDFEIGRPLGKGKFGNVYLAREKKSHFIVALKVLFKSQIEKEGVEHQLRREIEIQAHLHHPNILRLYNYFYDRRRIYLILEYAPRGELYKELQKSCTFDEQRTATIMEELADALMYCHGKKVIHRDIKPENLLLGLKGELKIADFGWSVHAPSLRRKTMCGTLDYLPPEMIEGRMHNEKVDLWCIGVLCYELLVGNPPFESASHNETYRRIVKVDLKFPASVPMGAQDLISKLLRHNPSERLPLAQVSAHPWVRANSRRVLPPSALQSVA
Serine/threonine-protein kinase Nek6 (Homo sapiens), sequence (Q9HC98 whole entry, the tested form may be a part): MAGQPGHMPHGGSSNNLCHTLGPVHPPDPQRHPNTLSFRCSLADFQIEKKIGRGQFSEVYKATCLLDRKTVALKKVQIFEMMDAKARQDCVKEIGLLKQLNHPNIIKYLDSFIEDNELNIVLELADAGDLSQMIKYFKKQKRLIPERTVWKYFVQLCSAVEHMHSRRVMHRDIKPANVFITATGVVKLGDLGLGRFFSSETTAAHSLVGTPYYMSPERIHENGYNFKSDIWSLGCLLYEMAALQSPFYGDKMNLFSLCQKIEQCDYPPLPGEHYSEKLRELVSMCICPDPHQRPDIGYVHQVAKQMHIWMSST
Serine/threonine-protein kinase pim-2 (Homo sapiens), sequence (Q9P1W9 whole entry, looked up, the tested form may be a part): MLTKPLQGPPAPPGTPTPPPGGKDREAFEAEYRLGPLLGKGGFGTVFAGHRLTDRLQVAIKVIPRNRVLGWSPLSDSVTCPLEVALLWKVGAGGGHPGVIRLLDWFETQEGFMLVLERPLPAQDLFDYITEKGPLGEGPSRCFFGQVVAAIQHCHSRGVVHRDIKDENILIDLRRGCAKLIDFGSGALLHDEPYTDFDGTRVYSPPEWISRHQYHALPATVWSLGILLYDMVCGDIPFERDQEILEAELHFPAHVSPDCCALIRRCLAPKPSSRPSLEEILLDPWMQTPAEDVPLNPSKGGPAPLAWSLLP
Phosphatidylinositol 3-kinase catalytic subunit type 3 (Homo sapiens), sequence (Q8NEB9 whole entry, the tested form may be a part): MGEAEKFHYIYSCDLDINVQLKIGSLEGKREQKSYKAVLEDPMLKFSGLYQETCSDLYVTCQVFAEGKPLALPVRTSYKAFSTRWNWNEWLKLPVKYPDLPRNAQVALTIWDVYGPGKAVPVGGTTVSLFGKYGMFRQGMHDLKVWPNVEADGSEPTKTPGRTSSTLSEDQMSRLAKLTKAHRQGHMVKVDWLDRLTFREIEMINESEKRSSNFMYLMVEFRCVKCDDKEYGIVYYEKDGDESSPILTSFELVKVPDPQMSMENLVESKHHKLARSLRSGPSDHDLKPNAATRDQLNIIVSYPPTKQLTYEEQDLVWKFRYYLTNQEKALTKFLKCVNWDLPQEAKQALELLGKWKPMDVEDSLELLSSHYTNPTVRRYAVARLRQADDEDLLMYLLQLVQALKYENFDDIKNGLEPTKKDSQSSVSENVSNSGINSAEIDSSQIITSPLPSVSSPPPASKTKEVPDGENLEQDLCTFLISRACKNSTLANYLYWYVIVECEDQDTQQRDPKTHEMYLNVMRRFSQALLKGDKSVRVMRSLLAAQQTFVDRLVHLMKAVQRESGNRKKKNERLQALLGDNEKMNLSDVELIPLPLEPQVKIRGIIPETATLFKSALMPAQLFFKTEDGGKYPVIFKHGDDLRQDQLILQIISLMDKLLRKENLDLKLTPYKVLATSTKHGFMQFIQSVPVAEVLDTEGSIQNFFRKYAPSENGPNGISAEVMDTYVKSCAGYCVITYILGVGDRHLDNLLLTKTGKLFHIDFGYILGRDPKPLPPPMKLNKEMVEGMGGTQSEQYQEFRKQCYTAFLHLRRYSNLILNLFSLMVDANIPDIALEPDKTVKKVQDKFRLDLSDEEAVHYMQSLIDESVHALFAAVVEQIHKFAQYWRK
RAC-alpha serine/threonine-protein kinase (Homo sapiens), P31749 [S473D], sequence (P31749 whole entry S473D, the tested form may be a part): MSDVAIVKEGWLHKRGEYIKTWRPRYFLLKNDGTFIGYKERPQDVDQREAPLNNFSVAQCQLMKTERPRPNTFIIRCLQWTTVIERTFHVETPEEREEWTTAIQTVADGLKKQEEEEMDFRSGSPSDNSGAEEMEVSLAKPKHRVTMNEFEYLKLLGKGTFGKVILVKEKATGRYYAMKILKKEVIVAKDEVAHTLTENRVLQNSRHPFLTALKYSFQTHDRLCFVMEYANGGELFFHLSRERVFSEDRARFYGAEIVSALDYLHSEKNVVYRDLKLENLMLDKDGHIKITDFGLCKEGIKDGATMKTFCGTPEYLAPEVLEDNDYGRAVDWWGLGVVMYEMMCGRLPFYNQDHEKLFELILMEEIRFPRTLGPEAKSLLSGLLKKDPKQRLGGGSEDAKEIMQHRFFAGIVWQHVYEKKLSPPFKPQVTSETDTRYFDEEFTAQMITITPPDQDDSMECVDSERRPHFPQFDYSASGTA

COc1ccc(-c2ccc3c(N4CCOCC4)nc(N4C[C@@H](C)O[C@@H](C)C4)nc3n2)cc1CO [Ku-0063794]
Activity [1]: 92% | inhibition [2]: Active | Activity [3]: 98% | Activity [4]: 36.5% | Activity [5]: 101% | Activity [6]: 86% | Activity [7]: 80% | Activity [8]: 74% | Activity [9]: 100% | Activity [10]: 80% | Activity [11]: 86% | Activity [12]: 85% | Activity [13]: 101% | Activity [14]: 81% | Activity [15]: 104% | inhibition [16]: Dose-Dependent Effect | inhibition [17]: Dose-Dependent Effect
